Published values of several laboratories.
Each line is one published result; the experiments were not run side by side.
Effect on: cell growth or viability

Compound | cell line | assay | setting | endpoint | value
Cc1nc2ccc(Cl)cn2c1C(=O)N1CCN(Cc2cn(-c3ccccc3)nn2)CC1 | HeLa | resazurin |  | CC50 | > 100 µM
COc1ccc(NS(=O)(=O)c2ccc(N(C)C=O)cc2)cn1 | HeLa | XTT | 72 h | IC50 | > 100 µM
COc1ccc(-n2cc(CN3CCN(C(=O)c4c(C)nc5ccc(Cl)cn45)CC3)nn2)c([N+](=O)[O-])c1 | HeLa | resazurin |  | CC50 | > 100 µM
CCOP(=O)(OCC)[C@@H]1C[C@@H](n2cc(-c3ccccn3)nn2)ON1C (racemic) | HeLa |  | 72 h | CC50 | > 250 µM
Nc1nc2c(ncn2COCCO)c(=O)[nH]1 | HEL |  | 72 h | CC50 | > 440 µM
C=CC1=C(C)c2cc3[nH]c(cc4nc(cc5[nH]c(cc1n2)c(C)c5CCC(=O)O)C(CCC(=O)O)=C4C)c(C)c3C=C | RPE-1 | resazurin | 4 h, dark | IC50 | > 100 µM
COc1cc(N)c(NS(=O)(=O)c2ccc(N(C)C)cc2)cc1OC | HeLa | XTT | 72 h | IC50 | > 100 µM
CCOP(=O)(OCC)[C@@H]1C[C@H](n2cc(C(=O)OC)nn2)ON1C (relative stereo) | HEL |  | 72 h | CC50 | > 100 µM
COc1ccc(S(=O)(=O)Nc2cc(OC)c(NC(=O)CCl)cc2OC)cc1 | HeLa | XTT | 72 h | IC50 | 2.4 µM
COc1ccc(-n2cc(CN3CCN(C(=O)c4c(C)nc5cc(C)ccn45)CC3)nn2)c([N+](=O)[O-])c1 | HeLa | resazurin |  | CC50 | > 100 µM
COC(=O)c1cc(N)cc(NS(=O)(=O)c2ccc(OC)cc2)c1 | HeLa | XTT | 72 h | IC50 | 20 µM
Cc1nc2ccc(Cl)cn2c1C(=O)N1CCN(Cc2cn(-c3cccc(Cl)c3)nn2)CC1 | HeLa | resazurin |  | CC50 | > 100 µM
CCOP(=O)(OCC)[C@@H]1C[C@@H](n2cc(-c3nccn3C)nn2)ON1C | HEL |  | 72 h | CC50 | > 100 µM
